Assays:
L1210 [1] = assay: Toxicity against L-1210 leukemia cells in mice after intraperitoneal administration, activity is expressed as LD10; settings: mouse, in vivo, ip
L1210 [2] = assay: Tested for 3 log kill of leukemia cells; assay type: functional, Mus musculus
Summary of the method: (§1)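 L-1210 leukemia cells (10^4) were inoculated intracerebrally into BDF2 mice, and drug was given intraperitoneally. The end point was the dose giving 3 log kill, expressed as log 1/C. The value comes from one or more individual experiments.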

[3] = Partition coefficient (logP); assay type: physicochemical; settings: octanol/water
Summary of the method: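 Shake partitioning between octanol and distilled water gave log P. For carboxylate substituents, log P was taken in 0.1 N NaOH, with Na+ as counterion.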

Mus musculus [4] = organism: Mus musculus; assay: Tested for 3 log kill of leukemia cells (i.e., a reduction of 1000-fold in tumor cells); assay type: functional; summary of the method: as §1
Mus musculus [5] = assay: Tested for toxicity against L-1210 leukemia cells in mice after ip administration, activity is expressed as LD10; assay type: organism-based; settings: in vivo

SMILES	log(1/LD10) (L1210 [1])	log(1/C) (L1210 [2])	logP ([3]; read-out: logP)	log(1/C) (Mus musculus [4])	logP [3]	log(1/LD10) (Mus musculus [5])
CC(C)(Cc1ccccc1)NC(=O)N(CCCl)N=O	-0.422	0.737	3.42			
CC12CC3(C)CC(C)(C1)CC(NC(=O)N(CCCl)N=O)(C2)C3	-0.384	0.783	5.75			
O=NN(CCF)C(=O)NC1CCS(=O)(=O)CC1	0.922	1.92	-0.39			
O=NN(CCCl)C(=O)NC1CCC(CC2CCC(NC(=O)N(CCCl)N=O)CC2)CC1 (configuration not stated)	0.283	1.36	6.07			
CC(NC(=O)N(CCCl)N=O)C(=O)O (configuration not stated)	0.511	0.918	0.5			
O=NN(CCCl)C(=O)NC1CS(=O)(=O)CS(=O)(=O)C1	0.842	1.9	-0.9			
O=NN(CCCl)C(=O)NC(C(=O)O)C1CCCCC1 (configuration not stated)	0.602	1.23	2.89			
O=NN(CCCl)C(=O)NC1CCC(CCl)CC1 (configuration not stated)	0.658	1.27	3.01			
O=NN(CCCl)C(=O)NC1CSCSC1	1.07	1.81	2.08			
O=NN(CCCl)C(=O)NC12CC3CC(CC(C3)C1)C2	0.664	1.16	3.62			
NC(=O)N(CCCl)N=O	1.43	1.05	0.57			
CN(C(=O)N(CC/C=N/C(=O)N(CCCl)N=O)N=O)C1CCCCC1	-0.207	0.353	3.19			
CC(C)C1CCC(NC(=O)N(CCF)N=O)CC1 (configuration not stated)	0.388	1.05	3.67			
O=NN(CCF)C(=O)NC1CCC(NC(=O)N(CCCl)N=O)CC1 (configuration not stated)	0.595	1.37	2.41			
Cc1cccc(C)c1NC(=O)N(CCCl)N=O	0.864	1.29	2.57			
CCOC(=O)C1CCCC(NC(=O)N(CCCl)N=O)C1 (configuration not stated)	0.786	1.41	2.2			
CC(C)(NC(=O)N(CCCl)N=O)C(=O)O	-0.049	0.591	0.91			
O=NN(CCCl)C(=O)N[C@H]1CC[C@@H](C(=O)O)CC1	1.03	1.63	1.68			
O=NN(CCCl)C(=O)N[C@H]1CC[C@@H](CC(=O)O)CC1	0.701	1.35	2.22			
O=NN(CCCl)C(=O)N[C@@H]1CCC[C@@H](O)C1	0.795	1.44	1			
COC(=O)[C@H]1CC[C@@H](NC(=O)N(CCCl)N=O)CC1	0.733	1.51	1.89			
CO[C@H]1CC[C@@H](NC(=O)N(CCCl)N=O)CC1	0.819	1.38	2.09			

SMILES	log(1/LD10) (L1210 [1])	log(1/C) (L1210 [2])	logP ([3]; read-out: logP)	log(1/C) (Mus musculus [4])	logP [3]	log(1/LD10) (Mus musculus [5])
CC(=O)O[C@H]1CCCC[C@@H]1NC(=O)N(CCCl)N=O	0.91	1.65	2.56			
O=NN(CCF)C(=O)N[C@H]1CC[C@@H](C(=O)O)CC1				1.06	1.1	
O=NN(CCCl)C(=O)N[C@H]1CC[C@H](O)CC1					1.1	0.774
O=NN(CCCl)C(=O)N[C@@H]1CCCC[C@@H]1O	0.698	1.32	1.75			
CC(=O)O[C@H]1CCCC[C@H]1NC(=O)N(CCCl)N=O	0.776	1.24	1.96			
CC(=O)O[C@@H]1[C@@H](OC(C)=O)[C@H](OC(C)=O)CO[C@H]1NC(=O)N(CCCl)N=O	1.25	1.91	0.82			
CC1SCC(NC(=O)N(CCCl)N=O)CS1 (configuration not stated)	1	1.61	2.49			
O=NN(CCF)C(=O)NC1C2CC3CC(C2)CC1C3 (configuration not stated)	0.592	0.797	3.04			
O=NN(CCCl)C(=O)NC1CCCCC1NC(=O)N(CCCl)N=O (configuration not stated)	0.423	1.5	3.57			
O=NN(CCCl)C(=O)NC1CCS(=O)(=O)C1 (configuration not stated)	1.13	1.82	0.57			
O=NN(CCCl)C(=O)NC1CCCC(C(=O)O)C1 (configuration not stated)	0.912	1.47	1.86			
O=NN(CCCl)C(=O)NC1C=CCCC1 (configuration not stated)	0.848	1.16	2.45			
O=NN(CCCl)C(=O)NC1CCSCC1	1.25	2.1	2.07			
CCC1CCC(NC(=O)N(CCF)N=O)CC1 (configuration not stated)	0.515	0.736	3.26			
CCC1CCC(NC(=O)N(CCCl)N=O)CC1 (configuration not stated)	0.445	1.27	3.84			
O=NN(CCCl)C(=O)NC1CCC(Br)CC1 (configuration not stated)	0.571	1.24	2.67			
O=NN(CCCl)C(=O)NC1CCCC(NC(=O)N(CCCl)N=O)C1 (configuration not stated)	0.146	1.41	2.74			
O=NN(CCCl)C(=O)NC(CCC(=O)O)C(=O)O (configuration not stated)	0.037	0.87	0.6			
CC(=O)OC1OC(C)C(OC(C)=O)C(OC(C)=O)C1NC(=O)N(CCCl)N=O (configuration not stated)	1.21	1.93	1.32			
O=NN(CCCl)C(=O)N[C@H]1C(O)O[C@H](CO)[C@@H](O)[C@@H]1O (stereo in doubt; 75) [CHLOROZOTOCIN]	1.03	1.76			-1.02	
O=NN(CCCl)C(=O)N[C@H]1C(O)O[C@H](CO)[C@@H](O)[C@@H]1O (stereo in doubt; 103) [CHLOROZOTOCIN]	0.928	1.46			-0.66	

Reference: ChEMBL document CHEMBL1121539, “Antitumor structure-activity relations. Nitrosoureas vs. L-1210 leukemia” (J Med Chem, 1980)
